Sampled rows, rich in hits. Any-hit rate of the full collection: about 2.3%.
Cneo AK release: Cryptococcus neoformans cell lysis inducers, primary screen, AK release luminescence, single concentration; C. neoformans lysis, adenylate kinase release luminescence, 4 h; normalised: neutral wells 0, clomiphene wells 100; lysis activity, % at 15 µM; 0.2% of 360,000 active; AID 651654, 2012;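 active = mean lysis activity across replicates of at least 80%, whatever share of replicates individually reach that level; inactive = mean lysis activity below 80%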
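Test system: log-phase Cryptococcus neoformans yeast cells. Input: 5 × 10^6 yeast cells/mL. Medium: fresh YPD growth medium. Doses: single dose. Incubation: static 4 h at 37 °C with compound, 1 h detection. Measured by: luminescent adenylate kinase detection reagent. Read-out: signal increase indicating cell lysis. Benchmarks: Clomiphene.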
ERp5 inh: inhibitors of ERp5-driven insulin aggregation, primary screen, biochemical, turbidity, absorbance 650 nm, single point. 0.05% of 350,000 active. Protein disulfide-isomerase A6 (Homo sapiens), Q15084. inhibition, % at 9.99 µM. 90 min. AID 651711, 2012;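 active = mean replicate inhibition above about 25%, with every replicate also reaching it, limit read from the data, passing the limit was not always enough; inconclusive = only one of those two criteria met; inactive = neither criterion met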
Target sequence (Q15084 whole entry, looked up): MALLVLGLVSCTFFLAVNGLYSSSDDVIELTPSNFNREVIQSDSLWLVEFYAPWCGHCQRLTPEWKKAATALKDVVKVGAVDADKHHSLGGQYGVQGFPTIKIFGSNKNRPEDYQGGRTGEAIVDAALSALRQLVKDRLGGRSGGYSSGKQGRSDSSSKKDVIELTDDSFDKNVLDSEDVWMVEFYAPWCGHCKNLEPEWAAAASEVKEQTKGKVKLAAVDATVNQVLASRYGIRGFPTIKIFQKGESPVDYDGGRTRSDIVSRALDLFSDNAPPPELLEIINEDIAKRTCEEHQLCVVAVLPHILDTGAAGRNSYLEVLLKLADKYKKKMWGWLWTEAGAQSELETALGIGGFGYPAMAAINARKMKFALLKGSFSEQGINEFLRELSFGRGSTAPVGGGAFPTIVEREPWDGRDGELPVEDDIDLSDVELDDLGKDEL
DENV2 CPE rescue: inhibitors of DENV2 cytopathic effect, primary screen, cell-based, plate reader, single concentration; DENV2-infected cells, cytopathic effect rescue; CPE inhibition, % at 9.99 µM; 1.7% of 350,000 active; AID 651640, 2012; in the data active = CPE inhibition above about 20%, passing the limit was not always enough; inconclusive = no clear call, values can overlap the other calls; tested in BHK-21 cells;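 note: 0% = median of neutral control wells and 100% = median of positive control wells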
Statin myotox sup: suppressors of statin myotoxicity in C2C12 myotubes, primary screen, cell-based, single point, plate reader. AID 602340, 2012. rescue of ATP level, % at 7.49 µM. C2C12 myotubes + simvastatin, ATP luminescence, 48 h; scaled: DMSO 0, geranylgeraniol control 100. 0.78% of 330,000 active;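 active = mean ATP rescue above about 67%, or every replicate alone reaching that limit, limit read from the data, passing the limit was not always enough; inconclusive = no clear call, values can overlap the other calls; inactive = mean under the limit and some replicate under it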;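 note: myotubes were challenged with 10 µM simvastatin during compound exposure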
PDI turbidity: inhibitors of human PDI, primary screen, biochemical, turbidity, single point, plate reader; Protein disulfide-isomerase (Homo sapiens), P07237; AID 588391, 2011; 0.052% of 350,000 active; PDI insulin aggregation turbidity, A650, 90 min; inhibition, % at 10 µM;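 active = mean inhibition across replicates of 30% or more, whatever share of single replicates reach that level; inconclusive = mean inhibition below 30% while every single replicate reaches 30%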
F508del corr: F508del CFTR correction, initial screen, CFBE line, single point | CFBE cells, YFP halide quenching; stimulated with forskolin plus potentiator P3; % fluorescence drop versus neutral controls | activity (quench increase), % at 7.58 µM | 0.36% of 350,000 active | AID 720511, 2013;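 active = mean added fluorescence quench of at least 8% versus neutral control, with both replicates also reaching 8%; inconclusive = only one of the mean or replicate conditions met; inactive = mean below 8% and not both replicates reaching 8%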;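 note: cells transiently co-express mutant CFTR-F508del with the halide-sensitive YFP; corrector assay measuring rescue of mutant channel to the surface after 24 h compound exposure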
An asterisk follows results filed as active; ? = inconclusive; / = not tested or not shown; ! = repeats disagree.

SMILES | Cneo AK release | ERp5 inh | DENV2 CPE rescue | Statin myotox sup | PDI turbidity | F508del corr
COc1ccccc1-c1ccc2c(c1)O[C@H](CN(C)C)[C@H](C)CN([C@H](C)CO)S2(=O)=O | -2.2 | 1.5 | 6.1 | -5.3 | / | -1.5
CCS(=O)(=O)N1CCCCN2[C@H](C1)[C@@H](c1ccc(C#Cc3ccccc3OC)cc1)[C@@H]2CO | 47.1 | -1.2 | 40.1* | / | / | 4.8
Cc1noc(C)c1S(=O)(=O)Nc1ccc2c(c1)C(=O)N([C@H](C)CO)C[C@@H](C)[C@@H](CN(C)C(=O)Nc1ccc3c(c1)OCO3)O2 | 19.4 | 0.1 | -5.1 | -16.6 | / | 0.2
Cc1cccc(OCCC(=O)Nc2ccc(S(=O)(=O)N3CCCC3)cc2)c1 | 5.3 | / | / | 109.0* | 4.9 | /
CC(C)NC(=O)Nc1ccc2c(c1)C(=O)N([C@H](C)CO)C[C@@H](C)[C@@H](CN(C)C(=O)C1CCCCC1)OCCCC[C@@H](C)O2 | / | / | / | -41.7 | / | -5.1
CC(C)NC(=O)N(C)C[C@H]1Oc2ncc(C#CC3(O)CCCC3)cc2C(=O)N([C@H](C)CO)C[C@H]1C | 45.4 | 1.3 | 1.9 | -4.5 | / | 1.3
COc1ccc2c3c([nH]c2c1)[C@@H](CO)N(C(=O)c1cccnc1)CC31CN(Cc2ccccc2)C1 | / | 8.9 | 35.1* | / | / | 3.2
CCCCN(CCCC)c1nn[nH]n1 | 4.5 | 1.2 | 1.9 | 96.2* | 8.0 | 4.3
C[C@@H]1CN([C@H](C)CO)C(=O)c2cc(C3=CCCC3)cnc2O[C@@H]1CN(C)C(=O)CN1CCOCC1 | -1.3 | 1.2 | 9.8 | 12.1 | / | -0.6
Cc1cccc(CS(=O)(=O)c2ncc(Cl)c(C(=O)Nc3c(C)cccc3C)n2)c1 | 2.2 | 3.4 | -1.2 | 32.9 | -6.4 | 3.9
COc1ccc(-c2cnc3c(c2)C(=O)N([C@H](C)CO)C[C@H](C)[C@@H](CN(C)Cc2ccccc2)O3)cc1 | -1.8 | 3.8 | ? | 31.4 | / | 1.0
O=C(NCc1cccnc1)c1cc(C2CCCCN2C(=O)OCc2ccccc2)on1 (stereo not given) | 1.5 | 1.9 | 10.3 | 1.0 | -8.9 | -3.8
CCC1(C2=CCCCC2)C(=O)NC(=S)N=C1N (stereo not given) | 0.7 | 2.5 | 6.4 | -6.6 | 7.2 | 8.7*
COC(=O)[C@]12CCCCC=C1N(Cc1cccc3ccccc13)C(=O)[C@H](CC(=O)NCc1ccccc1)C2 | / | -4.1 | -9.7 | / | / | -0.2
CC(=O)N1C[C@H]2CON(C)[C@H]2C[C@H]1c1cccc(-c2ccc(C#N)cc2)c1 | 4.7 | -3.7 | 21.4* | 1.6 | -4.5 | 0.3
COc1ccccc1N(CC(=O)N1CCCC1)S(=O)(=O)c1ccc(C)cc1 | -6.4 | 2.1 | 54.4* | -6.2 | -6.6 | -0.4
Cc1ccccc1S(=O)(=O)N1CC[C@@H]2[C@H](CO)Nc3ccc(-c4cccc(C#N)c4)cc3[C@@H]21 | -13.3 | / | 95.7* | 2.9 | / | 0.3
Cc1noc(C)c1S(=O)(=O)Nc1ccc2c(c1)CC(=O)N([C@@H](C)CO)C[C@@H](C)[C@@H](CN(C)Cc1ccc(Cl)c(Cl)c1)O2 | -3.7 | 0.1 | 0.6 | ? | / | 2.0
Cc1noc(C)c1S(=O)(=O)Nc1ccc2c(c1)C(=O)N([C@@H](C)CO)C[C@@H](C)[C@H](CN(C)Cc1ccncc1)OCCCC[C@@H](C)O2 | -1.6 | 1.7 | 7.5 | / | / | -0.2
COc1ccc(NC2c3ccccc3C(=O)N2Cc2ccco2)cc1OC (stereo not given) | 0.7 | -0.7 | -0.8 | 4.8 | / | -1.2
CN1c2ccc(-c3cccc(C#N)c3)cc2[C@H]2[C@H](CCN2C(=O)NC2CCCC2)[C@@H]1CO | / | -1.2 | 6.6 | / | / | 0.0
Cn1cnnc1SCC(=O)Nc1ccc(S(=O)(=O)N2CCOCC2)cc1 | -0.4 | -1.9 | ? | -7.0 | 14.1 | 12.3*
CCCC(=O)Nc1ccc2c(c1)C(=O)N(C)C[C@H](OC)[C@@H](C)CN(CC1CCCC1)[C@H](C)CO2 | / | / | / | 4.0 | / | 1.7
C/C=C/c1ccc([C@@H]2[C@H](CO)N(CC3CCCC3)C23CN(S(=O)(=O)CC)C3)cc1 | / | -2.5 | -5.9 | / | / | 0.7
COc1cc(CCCN2CCNC[C@@H]2c2ccccc2)cc(OC)c1OC | -3.4 | -7.2 | 70.2* | -3.1 | -3.2 | -1.0
SMILES | Cneo AK release | ERp5 inh | DENV2 CPE rescue | Statin myotox sup | PDI turbidity | F508del corr
Cc1nn(CC(=O)NCc2ccccc2)c(C)c1[N+](=O)[O-] | 1.8 | / | / | 84.1* | -8.2 | /
COc1ccc(CN(C)C[C@@H]2OCCCC[C@H](C)Oc3ccc(N(C)C)cc3C(=O)N([C@H](C)CO)C[C@@H]2C)cc1 | 94.1* | -2.3 | / | -9.2 | / | -2.9
CC1CCN(C(=O)COC(=O)CNC(=O)c2ccccc2F)CC1 | -0.6 | -4.3 | 69.2* | -9.5 | 3.5 | 1.3
C[C@H](CO)N1C[C@H](C)[C@@H](CN(C)C(=O)c2ccccn2)Oc2ncc(-c3ccccc3F)cc2C1=O | -1.8 | 2.2 | 20.8* | -1.8 | / | -3.9
CCC(=O)Nc1ccc2c(c1)C(=O)N(C)[C@@H]1CC[C@@H](CC(=O)NCC3CC3)O[C@@H]1CO2 | -1.2 | 47.9* | 7.2 | 3.5 | / | -2.7
CC(=O)c1c(C)[nH]c(C(=O)OCc2nnc(-c3ccc([N+](=O)[O-])cc3)o2)c1C | -0.5 | 6.0 | -7.1 | -1.2 | 16.9 | 9.2*
COc1ccc(S(=O)(=O)N(C)C[C@H]2Oc3ccc(NC(=O)NC(C)C)cc3CC(=O)N([C@H](C)CO)C[C@@H]2C)cc1 | 0.3 | -4.7 | 9.7 | 2.8 | / | 0.3
C[C@@H]1CCCCO[C@@H](CN(C)Cc2ccccc2)[C@H](C)CN([C@@H](C)CO)C(=O)c2cc(N(C)C)ccc2O1 | 1.6 | 3.1 | -17.2 | 34.9 | / | 2.3
COc1ccc(C#Cc2ccc([C@H]3[C@@H](CO)N4CCCCN(C(=O)Nc5ccc(F)cc5)C[C@H]34)cc2)cc1 | 52.8 | 3.2 | 31.4* | / | / | -3.2
